Screens: PubChem BioAssay, Sanford-Burnham Center for Chemical Genomics
LMPTP inh: LMPTP (human) inhibition | P24666 | recombinant LMPTP-A, OMFP fluorogenic substrate, fluorescence intensity | inhibition, % at 20 µM | actives 0.22% (n = 360,000) | AID 651560;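 active = compounds that cut the enzyme signal by at least half of the control window in the single-dose screen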;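 note: plate controls were DMSO wells with enzyme plus substrate for no effect and substrate without enzyme for full effect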
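Test system – LMPTP-A phosphatase enzyme · Quantity – 0.625 nM LMPTP-A final · Reagent – OMFP substrate, 400 µM final · Dosing – one test concentration per compound, 20 µM, with 3% DMSO overall · Timing – 50 min enzyme reaction at room temperature, protected from light · Detection – fluorescence intensity · Controls – substrate-only low control, DMSO enzyme-plus-substrate high control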
DNMT1 block: DNMT1 (human) enzyme inhibition. AID 588458. inhibition (reported as % activation of signal), % at 10 µM. P26358. DNMT1 molecular beacon, Hinp1I cleavage, fluorescence. actives 0.83% (n = 360,000); in the data active = inhibition above about 50%
STEP block: blocks human striatal-enriched tyrosine phosphatase; recombinant STEP, OMFP fluorogenic substrate, fluorescence; inhibition, % at 20 µM; actives 0.25% (n = 360,000); P54829; AID 588621;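 active = inhibition at 20 µM, scaled per plate between control wells, above about 37%, limit read from the data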;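 note: 0% = DMSO with enzyme and substrate and 100% = substrate only without enzyme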
Target sequence (P54829 whole entry, looked up): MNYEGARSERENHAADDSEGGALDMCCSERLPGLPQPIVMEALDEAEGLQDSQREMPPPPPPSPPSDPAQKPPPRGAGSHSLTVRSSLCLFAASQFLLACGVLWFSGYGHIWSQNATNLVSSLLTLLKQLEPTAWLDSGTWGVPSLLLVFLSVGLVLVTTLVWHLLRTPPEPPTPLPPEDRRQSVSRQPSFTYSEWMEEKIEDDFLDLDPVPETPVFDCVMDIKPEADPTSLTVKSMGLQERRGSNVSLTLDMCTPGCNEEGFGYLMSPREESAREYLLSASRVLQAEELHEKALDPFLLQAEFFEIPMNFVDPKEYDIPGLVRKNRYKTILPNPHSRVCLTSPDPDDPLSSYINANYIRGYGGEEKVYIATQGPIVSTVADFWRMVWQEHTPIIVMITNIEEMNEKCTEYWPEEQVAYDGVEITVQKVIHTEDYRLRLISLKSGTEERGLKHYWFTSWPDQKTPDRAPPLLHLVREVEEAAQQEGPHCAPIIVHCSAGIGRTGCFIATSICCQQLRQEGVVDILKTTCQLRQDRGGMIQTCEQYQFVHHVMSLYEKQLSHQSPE
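Also added – OMFP at 25 µM · Test system – STEP tyrosine phosphatase · Technique – FITC-channel fluorescence of OMFP product · Schedule – 20 min at room temperature, dark · Evaluation – control-normalized % inhibition with plate pattern correction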
SUMO1 PPI mod: alters human SUMO1 binding to SIM partners | P63165 | SUMO1 binding to a labelled peptide, TR-FRET, 1 h | inhibition, % at 20 µM | actives 0.33% (n = 360,000) | AID 602429; in the data active = inhibition above about 37%
Scp1 inh: inhibitors of human Scp-1 phosphatase | Recombinant Scp1, phosphopeptide, malachite green phosphate absorbance | inhibition, % at 20 µM | Q9GZU7 | AID 493091 | actives 0.88% (n = 340,000);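 active = inhibition above about 50% at 20 µM, limit read from the data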;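 note: plate controls were DMSO wells with enzyme for no effect and wells lacking enzyme for full effect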
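System: truncated SCP-1 phosphatase (76-261aa); medium: Tris acetate buffer pH 5.5 with MgCl2 and Tween-20; incubation: 45 min room-temperature reaction, 5 min colour, 30 min stabiliser; compound: single 20 µM dose, 1% DMSO; reagent: Phosphorylated 17-residue peptide substrate; read-out: % inhibition at 20 µM; technique: colorimetric free-phosphate detection, absorbance 630 nm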
NadD block: inhibitors of Staphylococcus aureus NadD; purified NadD enzyme, colorimetric absorbance read-out; inhibition, % at 20 µM; actives 0.78% (n = 360,000); AID 602399; in the data active = inhibition above about 26%
DNMT1 interf DR: beacon fluorescence artifact, dose response counter-screen. shares compounds with DNMT1 block. molecular beacon fluorescence, spectral interference counter-screen. IC50, µM. 200 tested, under 10 active; call rule not given here
DNMT1 confirm: DNMT1 inhibition confirmation, single concentration; shares compounds with DNMT1 block; DNMT1 molecular beacon HinP1I cleavage, fluorescence; inhibition, % at 10 µM; actives 8% (n = 2,300);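 active = average inhibition of at least 30% in the single-concentration confirmation test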
Beacon interf: beacon fluorescence artifact counter-screen; shares compounds with DNMT1 block; DNMT1 molecular beacon spectral interference counterscreen, fluorescence 485/520; activation (fluorescence interference), % at 10 µM; actives 1% (n = 2,300); AID 602387;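 active = activation of at least 30% at 10 µM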;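 note: DNMT1 catalytic domain with a HinP1I cleavage step and a FAM/dabcyl DNA beacon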
An asterisk follows results filed as active. Compounds with a hit are over-represented: about 2.4% of the library has one in this group of screens.

Screening COC(=O)Nc1sc2c(c1C(=O)NCc1ccco1)CCCC2 returned LMPTP inh -1, DNMT1 block -3, STEP block 7, SUMO1 PPI mod 2, Scp1 inh -6 and NadD block -2.
For O=C1c2sccc2-c2cccc3cccc1c23 the results were LMPTP inh 2, DNMT1 block 66*, STEP block 0, SUMO1 PPI mod -25, NadD block -9, DNMT1 interf DR >99, DNMT1 confirm 65* and Beacon interf 3.
For CC(/C=N\NC(=O)c1cc(C)oc1C)=C\c1ccccc1 the results were LMPTP inh 0, DNMT1 block 72*, STEP block 1, SUMO1 PPI mod -10, Scp1 inh -4, NadD block -2, DNMT1 confirm 4 and Beacon interf 4.
Cc1ccc(S(=O)(=O)CC(=O)Nc2cccc(C)n2)cc1 was read as LMPTP inh 0, DNMT1 block -1, STEP block -2, SUMO1 PPI mod 1, Scp1 inh -1 and NadD block 3.
Screening O=C(Nc1cccc(Cl)c1)c1nc[nH]c1C(=O)NCCCNC(=O)c1[nH]cnc1C(=O)Nc1cccc(Cl)c1 returned LMPTP inh 1, DNMT1 block 61*, STEP block -1, SUMO1 PPI mod 4, Scp1 inh 0, NadD block 28, DNMT1 confirm 2 and Beacon interf -3.
For COc1ccc(-c2csc(Nc3ccc(S(N)(=O)=O)cc3)n2)cc1OC the results were LMPTP inh 2, DNMT1 block 63*, STEP block -3, SUMO1 PPI mod 33, Scp1 inh 10, NadD block 10, DNMT1 confirm 4 and Beacon interf 14.
Screening COc1ccc(N2CCN(S(=O)(=O)c3cn(C)c(=O)n(C)c3=O)CC2)cc1 returned LMPTP inh 1, DNMT1 block 0, STEP block 0, SUMO1 PPI mod 3, Scp1 inh -1 and NadD block 3.
Cc1ccc(Cn2c(SCc3cccnc3)nc3c2c(=O)n(C)c(=O)n3C)cc1 was read as LMPTP inh 2, DNMT1 block 108*, STEP block 6, SUMO1 PPI mod 0, Scp1 inh -6, NadD block 3, DNMT1 confirm 7 and Beacon interf 5.
For NC(=O)CCC(NS(=O)(=O)c1ccc(Cl)cc1)C(=O)NCC1CCCCC1 (centres undefined) the results were LMPTP inh 0, DNMT1 block -4, STEP block 3, SUMO1 PPI mod 4, Scp1 inh -5 and NadD block 12.
For CC(SC(C)C(=O)NN=Cc1cccc(Cl)c1)C(=O)NN=Cc1cccc(Cl)c1 (centres undefined) the results were LMPTP inh -1, DNMT1 block 65*, STEP block 0, SUMO1 PPI mod -1, Scp1 inh -7, NadD block 16, DNMT1 confirm 6 and Beacon interf 7.
`CS(=O)(=O)Nc1ccc(C(=O)NC2CCCC2)cc1` gave LMPTP inh -1, DNMT1 block 80*, STEP block 0, SUMO1 PPI mod -1, Scp1 inh -21, NadD block -4, DNMT1 confirm 1 and Beacon interf 3.
Screening COc1ccccc1N1CCN(C(=S)NC(=O)/C=C/c2ccc(F)cc2)CC1 returned LMPTP inh 0, DNMT1 block -4, STEP block 3, SUMO1 PPI mod 0, Scp1 inh 1 and NadD block 3.
